The list is not random: actives were taken first. Their share in the collection is about 1.9%.
M4 PAM: human M4 muscarinic receptor positive allosteric modulators, primary screen, CHO-K1 cells, Fluo-8 calcium fluorescence | AID 624126, 2012 | CHO-K1 hM4/Gqi5, ACh EC20; 0% = ACh EC20, 100% = maximal ACh | actives 0.4% (n = 360,000) | activation, % at 3 µM | Muscarinic acetylcholine receptor M4 (Homo sapiens), P08173;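 active = activation above its plate's cutoff, the mean activation of sample wells plus 3 SD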
CHRM5 PAM: human M5 muscarinic receptor positive allosteric modulators, primary screen, CHO-K1 cells, Fluo-8 calcium fluorescence; Muscarinic acetylcholine receptor M5 (Homo sapiens), P08912; CHO-K1 hM5, ACh EC20 PAM; 0% = ACh EC20, 100% = ACh EC100; activation, % at 3 µM; actives 0.3% (n = 360,000); AID 624038, 2012;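 active = activation above the run cutoff, the mean activation of all test compounds plus 3 SD, cut at about 18% in these data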
Target sequence (P08912 whole entry, looked up): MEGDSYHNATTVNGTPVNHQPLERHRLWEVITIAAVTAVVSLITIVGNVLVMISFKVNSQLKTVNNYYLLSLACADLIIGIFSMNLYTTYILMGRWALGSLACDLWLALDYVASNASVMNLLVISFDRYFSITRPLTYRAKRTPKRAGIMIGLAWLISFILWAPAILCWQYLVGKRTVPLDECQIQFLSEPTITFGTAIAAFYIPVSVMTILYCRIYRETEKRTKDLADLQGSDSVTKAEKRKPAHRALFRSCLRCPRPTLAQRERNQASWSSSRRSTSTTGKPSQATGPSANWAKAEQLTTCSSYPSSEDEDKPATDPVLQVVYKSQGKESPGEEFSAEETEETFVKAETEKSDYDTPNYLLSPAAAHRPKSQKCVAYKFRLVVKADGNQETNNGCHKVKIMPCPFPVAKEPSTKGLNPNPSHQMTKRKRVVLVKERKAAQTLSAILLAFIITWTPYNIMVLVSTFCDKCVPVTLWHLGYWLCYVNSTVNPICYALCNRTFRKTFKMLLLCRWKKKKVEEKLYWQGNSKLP
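Probe or stimulus: acetylcholine, EC20 level; Assay system: human M5 receptor in CHO-K1 cells; Schedule: compound preincubation 140 s before EC20 acetylcholine addition; Technique: intracellular calcium via Fluo-8 fluorescence; Dosing: single-point, 3 µM nominal; Read-out basis: percent activation from peak-over-basal fluorescence ratio, scaled EC20-to-EC100 acetylcholine; Repeats: one well per compound, no replicates.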
M4 antag: human M4 muscarinic receptor antagonists, primary screen, CHO cells, Fluo-8 calcium fluorescence; Muscarinic acetylcholine receptor M4 (Homo sapiens), P08173; CHO-hM4 cells, ACh EC80; inhibition, % at 3 µM; actives 0.73% (n = 360,000);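 active = inhibition above its plate's cutoff, the mean inhibition of sample wells plus 3 SD, cut at about 27% in these data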;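 also: 0% = acetylcholine EC80 with DMSO and 100% = DMSO without agonist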
M5 antag: human M5 muscarinic receptor antagonists, primary screen, CHO cells, Fluo-8 calcium fluorescence. Muscarinic acetylcholine receptor M5 (Homo sapiens), P08912. actives 0.59% (n = 360,000). inhibition, % at 3 µM. CHO-hM5 cells, ACh EC80;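 active = inhibition above a per-plate cutoff, the mean of that plate's test compounds plus 3 SD, cut at about 27% in these data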;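 also: 0% = acetylcholine EC80 with DMSO and 100% = DMSO without agonist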
M5 ag: human M5 muscarinic receptor agonists, primary screen, CHO-K1 cells, Fluo-8 calcium fluorescence | actives 0.19% (n = 360,000) | Muscarinic acetylcholine receptor M5 (Homo sapiens), P08912 | CHO-K1 hM5 cells; 0% DMSO wells, 100% maximal acetylcholine response | activation, % at 3 µM;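 active = activation above the run's mean over test compounds plus 3 SD, cut at about 23% in these data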;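 also: signal is peak over basal fluorescence ratio across the kinetic read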
M4 ag: human M4 muscarinic receptor agonists, primary screen, CHO-K1 cells, Fluo-8 calcium fluorescence | Muscarinic acetylcholine receptor M4 (Homo sapiens), P08173 | CHO-K1 hM4/Gqi5; vehicle 0%, full acetylcholine response 100% | activation, % at 3 µM | actives 0.14% (n = 360,000);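 active = activation above the run mean over all test wells plus 3 SD, cut at about 32% in these data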;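 also: peak over basal fluorescence ratio per well then scaled between controls; 0% = DMSO wells and 100% = acetylcholine at EC100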
* marks the source's active call; other numbers are inactive results.

SMILES	M4 PAM	CHRM5 PAM	M4 antag	M5 antag	M5 ag	M4 ag
COc1ccc(-c2nc3ccccn3c2NCc2ccc3c(c2)OCO3)cc1	-10.6	-35.3	5.8	10.3	-5.6	8.0
CCOc1ccc(NS(=O)(=O)c2ccc(NC(=S)NC(C)=O)cc2)cc1	-6.2	-6.5	6.6	3.3	25.3*	25.6
COc1ccc(NC(=O)c2cn(-c3ccccc3)nc2-c2ccncc2)cc1	0.4	-6.7	1.2	5.3	-4.2	3.4
Cc1nc2nc(C(F)(F)F)[nH]c2nc1C	2.4	0.8	0.1	10.2	3.2	-0.5
CC1=NN(CCc2ccccn2)C(=O)CC1	-1.7	-1.0	12.1	11.7	-3.3	0.7
CCc1ccc(N=Nc2ccc(O)c3[nH]cnc23)cc1	-12.9	-27.0	28.2*	46.4*	29.7*	47.6*
c1ccc(-n2nnc3ccccc32)cc1	-15.4	-18.6	81.3*	24.9	-2.0	-1.1
COC(=O)C1=C(N)Oc2cc(C)[nH]c(=O)c2C1c1ccncc1 (stereo not drawn)	6.2	20.0*	1.1	-17.1	0.5	0.1
CCCc1nc2ccc(C)cn2c1Cc1cccc(F)c1	1.5	-7.0	-8.1	1.0	-7.5	2.9
CN(C)[C@@H]1CCC[C@H]1OC(=O)C(c1ccccc1)c1ccccc1	-13.6	-19.5	20.0	52.7*	-7.9	0.3
O=C(O)c1cccc2c1/C(=N/O)c1ccccc1-2	1.8	20.5*	-10.5	-11.8	3.8	0.9
CC(=O)Nc1ccccc1OCCCN1CCC(C(O)(c2ccccc2)c2ccccc2)CC1	-11.4	-21.0	6.7	-2.5	-5.5	3.2
O=c1cc2c(nn1Cc1ccc(Cl)cc1)-c1ccccc1CC2	8.7	30.4*	6.6	-0.4	-4.7	-0.5
CCN(CC)CCNC(=O)C1c2ccccc2Oc2ccccc21	-17.6	-18.0	37.4*	58.7*	-8.4	1.4
COc1ccc(C(C)(O)c2nc(-c3ccc4c(c3)OCO4)cs2)cc1 (stereo not drawn)	-1.6	-3.2	-3.0	4.7	1.3	5.1
CCN(CC)C(=O)c1csc(COCCO)n1	4.2	0.5	-7.8	-1.7	1.6	0.6
O=C(C[n+]1cc(-c2ccccc2)n2c1CCC2)N1c2ccccc2Sc2ccccc21	-18.9	-18.8	64.3*	51.9*	-10.1	0.0
COc1cc(C(=O)N2CCN(c3ccccc3)CC2)c2ccccc2n1	1.2	-9.2	-3.5	24.7	2.6	5.8
COc1ccc(NC(=O)CSc2ncnc3c2cnn3Cc2ccccc2)cc1	-4.5	0.8	8.7	-7.7	0.5	1.3
COc1ccc(-n2c3c(cc(C(=O)N4CCCCC4)c2=O)C(=O)CC(C)(C)C3)cc1	-7.6	11.6	26.9*	2.4	-2.9	1.3
NC(=O)N1c2ccccc2C=Cc2ccccc21	6.7	-1.9	-19.2	-4.3	1.1	1.5
COc1ccc(NS(=O)(=O)c2c(C)cc(C)cc2C)cc1	-4.6	25.6*	0.6	5.4	-11.0	-0.7
CC(C)OC1=CC(=O)OC(c2cccc(Cl)c2)C1 (stereo not drawn)	10.3	-0.3	-0.6	5.0	-1.6	0.9
COc1ccc(CNC(=O)Nc2nc(C(N)Cc3ccc(Cl)cc3)cs2)cc1 (stereo not drawn)	-4.3	-0.6	33.1*	14.9	5.1	27.8
CCc1ccc(Cn2ncc3c(C(=O)O)cc(C)nc32)cc1	-15.6	-3.7	33.5*	9.7	0.3	1.4
